Results on two substances are retold here after PMC4766003 (Biomacromolecules, 2015).

The target of this assay is Concanavalin A (Con A) (Canavalia ensiformis, UniProt P02866). As to the kind of experiment: isothermal titration calorimetry, one-site model. It is filed as binding. The conditions noted are these: 100 mM acetate pH 4.6, 1 mM MnCl2, 1 mM CaCl2, 30 mM NaCl, 25 °C; dimeric Con A. In outline: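 Con A dialysed (10 kDa cutoff) into the assay buffer, with concentration from A280 (A1%,1cm = 12.4, monomer basis). Glycopolymer ligands were dialysed and quantified colorimetrically. Titrant in the same buffer was injected into Con A at 25 °C, stirred at 1000 rpm. Con A 0.42–0.06 mM; polymers 0.338–0.017 mM at 2 s intervals; monomers 7.55–8.03 mM at 4 s intervals. One-site fit floated ΔH, Ka and n.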
(ITC needs no label: the signal is the heat of the interaction.)

Chain of Concanavalin A (Con A) (P02866 30-148 limits assumed): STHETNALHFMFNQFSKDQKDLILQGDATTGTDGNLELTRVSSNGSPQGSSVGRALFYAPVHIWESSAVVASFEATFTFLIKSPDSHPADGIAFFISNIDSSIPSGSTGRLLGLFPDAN
Chain of Concanavalin A (Con A) (P02866 164-281 limits assumed): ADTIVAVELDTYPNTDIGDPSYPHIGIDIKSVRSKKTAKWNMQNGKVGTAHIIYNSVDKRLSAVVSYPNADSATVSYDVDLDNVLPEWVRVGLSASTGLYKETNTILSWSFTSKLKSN

On to Man-Glc [25b], for which the “Ka (M^-1 × 10^3)^c” value is given as 8.56 × 10^3.
Turning to Man-Man [22b], the “Ka (M^-1 × 10^3)^c” value was 17.3 × 10^3.
